# Activity calls are given as the source filed them. The rule behind the calls is not given here.
# Tests used:
# [1] = target: T1, Luciferin 4-monooxygenase (Photinus pyralis, UniProt P08659); assay: (§1) Inhibition of Photinus pyralis luciferase by BrightGlo reporter gene assay
# Method in brief: (§2)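 5 nM purified P. pyralis luciferase in SteadyGlo or BrightGlo reporter-gene reagent; no extra ATP or D-luciferin added. 1536-well luminescence. Curves from 16 two-fold concentrations in duplicate, repeated on two or three separate days.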
# [2] = target: T1, Luciferin 4-monooxygenase; assay: Inhibition of Photinus pyralis luciferase
# [3] = target: T1, Luciferin 4-monooxygenase; assay: (§3) Inhibition of Photinus pyralis luciferase by Steady-Glo reporter gene assay; method in brief: as §2
# [4] = target: T1, Luciferin 4-monooxygenase; assay: Inhibition of Photinus pyralis luciferase by Easy lite assay
# Method in brief: (§4)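 Detection by 2 µL of EasyLite or Kinase-Glo reagent (Kinase-Glo containing P. pennsylvanica luciferase). 1536-well luminescence. 16 two-fold concentrations, duplicate wells, repeated on two or three days.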
# [5] = target: T2, Luciferin 4-monooxygenase (Photuris pensylvanica) (UniProt Q27757); assay: (§5) Inhibition of luciferase Photuris pennsylvanica by Promega Kinase-Glo assay; method in brief: as §4
# T2 sequence (whole entry): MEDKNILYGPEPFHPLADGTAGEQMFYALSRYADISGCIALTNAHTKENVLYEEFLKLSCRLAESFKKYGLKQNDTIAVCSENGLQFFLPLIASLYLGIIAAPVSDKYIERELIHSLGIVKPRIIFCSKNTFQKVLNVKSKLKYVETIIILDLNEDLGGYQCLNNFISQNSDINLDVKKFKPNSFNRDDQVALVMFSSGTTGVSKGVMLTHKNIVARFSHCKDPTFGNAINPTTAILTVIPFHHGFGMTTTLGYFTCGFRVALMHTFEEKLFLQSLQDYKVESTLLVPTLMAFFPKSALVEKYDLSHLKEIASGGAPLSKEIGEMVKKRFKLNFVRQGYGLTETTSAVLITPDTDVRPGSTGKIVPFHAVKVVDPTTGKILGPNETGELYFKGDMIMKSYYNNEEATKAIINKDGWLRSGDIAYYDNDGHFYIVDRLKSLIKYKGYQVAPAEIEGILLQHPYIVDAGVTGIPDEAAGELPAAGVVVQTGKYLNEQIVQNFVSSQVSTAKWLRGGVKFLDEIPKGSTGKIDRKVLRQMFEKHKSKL
# [6] = target: T1, Luciferin 4-monooxygenase; assay: Inhibition of Photinus pyralis luciferase by PK-Light assay
# [7] = target: T2, Luciferin 4-monooxygenase (Photuris pensylvanica); assay: Inhibition of Photuris pennsylvanica luciferase at 57 uM by Promega Kinase-Glo assay
# [8] = target: T3, Luciferin 4-monooxygenase (Photuris pensylvanica, UniProt Q27757); assay: as §5; method in brief: as §4
# T3 sequence (Q27757 whole entry): T2 sequence (whole entry)
# [9] = target: Luciferin 4-monooxygenase (Photinus pyralis) (UniProt P08659); assay: Inhibition of Photinus pyralis luciferase at 1 uM
# Sequence of Luciferin 4-monooxygenase (Photinus pyralis) (P08659 whole entry): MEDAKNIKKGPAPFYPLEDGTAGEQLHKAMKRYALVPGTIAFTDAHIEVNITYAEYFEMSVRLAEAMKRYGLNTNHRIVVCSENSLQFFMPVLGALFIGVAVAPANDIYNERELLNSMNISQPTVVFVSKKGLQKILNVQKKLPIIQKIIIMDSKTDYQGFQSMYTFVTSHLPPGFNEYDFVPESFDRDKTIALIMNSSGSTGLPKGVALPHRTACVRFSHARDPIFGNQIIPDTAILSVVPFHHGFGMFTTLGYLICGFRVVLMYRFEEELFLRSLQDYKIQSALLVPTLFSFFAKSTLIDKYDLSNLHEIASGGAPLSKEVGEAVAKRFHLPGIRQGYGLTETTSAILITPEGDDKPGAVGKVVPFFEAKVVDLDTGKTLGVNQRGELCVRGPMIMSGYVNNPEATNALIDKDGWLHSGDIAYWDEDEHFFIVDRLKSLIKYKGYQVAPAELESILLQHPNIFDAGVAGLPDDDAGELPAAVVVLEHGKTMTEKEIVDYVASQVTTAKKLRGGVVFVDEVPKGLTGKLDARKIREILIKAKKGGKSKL
# [10] = target: Luciferin 4-monooxygenase (Photinus pyralis) (UniProt P08659); assay: as §1; method in brief: as §2
# [11] = target: Luciferin 4-monooxygenase (Photinus pyralis) (UniProt P08659); assay: as §3; method in brief: as §2
# [12] = Inhibition of Renilla reniformis luciferase
# [13] = target: Luciferin 4-monooxygenase (Photinus pyralis) (UniProt P08659); assay: Inhibition of Photinus pyralis luciferase at 3 uM
# T1 sequence (P08659 whole entry): as above
IC50 [1] [µM],IC50 [2] [µM],IC50 [3] [µM],IC50 [4] [µM],Activity [5],IC50 [6] [µM],Activity [7],IC50 [8] [µM],inhibition [9] [%],Activity [10],Activity [11],IC50 [12] [µM],inhibition [13] [%],SMILES
13.3,1.1,10,3.2,inactive,5.4,inactive,–,–,–,–,–,–,Cc1ccc(C(=O)Nc2nc3ccc(S(C)(=O)=O)cc3s2)s1
3.2,1.1,2.5,1.3,–,6.1,–,9.5,–,–,–,–,–,CS(=O)(=O)c1ccc2nc(NC(=O)c3cccs3)sc2c1
–,–,–,–,–,–,–,–,28,–,–,–,–,CCN(CC)c1ccc2cc(-c3nc4ccccc4n3C)c(=O)oc2c1
12,3.2,2.6,5.1,–,13,–,12,–,–,–,–,–,Brc1ccc(-c2nc(-c3ccccn3)no2)o1
3.6,1,4,1.1,–,3.6,–,14.2,–,–,–,–,–,O=C(/C=C\Nc1ccc(F)cc1)c1ccco1
0.2,0.08,0.5,0.28,–,0.25,–,14.2,–,–,–,–,–,COc1ccc(C(=O)Nc2ccc(C)cn2)c(OC)c1
1.9,0.3,0.9,1.2,–,1.2,–,> 50,–,–,–,–,–,O=C(/C=C\Nc1cccc(F)c1)c1ccc2c(c1)OCO2
–,–,–,–,–,–,–,–,–,inactive,inactive,> 25,–,Cc1ccc(-c2cc(C(=O)N3CCN(c4ncccn4)CC3)c3ccccc3n2)cc1
12,1,11,2.3,inactive,3.3,–,–,–,–,–,–,–,Cc1ccc(-c2noc(-c3ccccc3Br)n2)cc1
0.08,0.08,0.2,0.17,–,0.17,–,10,–,–,–,> 50,–,O=C(/C=C\Nc1ccccc1Br)c1ccccn1
1,0.41,1.2,0.37,–,0.98,–,6.9,–,–,–,–,–,COc1ccc(C(=O)NC(=O)Nc2cc(C)ccn2)cc1
0.7,0.3,0.6,0.15,–,0.2,–,5.1,–,–,–,–,–,O=c1c2ccccc2cnn1-c1nc2ccccc2s1
0.6,0.32,2.8,1.8,inactive,1.1,–,–,–,–,–,–,–,Cc1ccc(C(=O)Cn2c3c(sc2=N)CCCC3)cc1
2.6,0.4,1.4,2.1,inactive,1.6,–,–,–,–,–,–,–,c1ccc(-c2noc(-c3ccc4ccccc4c3)n2)cc1
–,4.5,–,11.4,inactive,7.8,–,–,–,inactive,inactive,> 50,–,Clc1cccc(/C=N\C=N\c2cccc(Cl)c2)c1
5.3,0.2,10,3.6,–,4.7,–,> 50,–,–,–,–,–,C[C@@H](C(=O)O)c1ccc(N2Cc3ccccc3C2=O)cc1 [(R)-INDOPROFEN]
0.3,0.15,0.16,0.4,–,0.5,–,10.5,–,–,–,–,–,Cc1ccc(-c2nc(-c3ccccc3)no2)c(Cl)c1
13.3,1.1,10,3.2,inactive,5.4,–,–,–,–,–,–,100,COc1ccc(-c2cc3ccc(OCc4nn[nH]n4)cc3oc2=O)cc1
11.3,0.6,12,2.1,inactive,1.45,–,–,–,–,–,–,–,CCOc1ccc2nc(NC(=O)Nc3cccs3)sc2c1
60,6.2,> 100,11,inactive,6.4,–,–,–,–,–,–,–,COc1cccc(-c2cc(=O)c3ccccc3o2)c1N

SMILES,IC50 [1] [µM],IC50 [2] [µM],IC50 [3] [µM],IC50 [4] [µM],Activity [5],IC50 [6] [µM],Activity [7],IC50 [8] [µM],inhibition [9] [%],Activity [10],Activity [11],IC50 [12] [µM],inhibition [13] [%]
CC(C)(C)C(=O)Nc1ccc(NC(=O)c2cccc(O)c2)nc1,7.2,0.7,0.8,0.8,–,5,–,> 30,–,–,–,–,–
